Only some compounds are listed: those with a hit (about 2.4% of all), similar ones and a draw of the others.
S1P4 antagonist – human S1P4 receptor antagonism | O95977 | S1P4-expressing cells, antagonist mode, reporter read-out | inhibition, % at 4.98 µM | 220,000 compounds, 0.26% hits | AID 1510; in the data active = inhibition above about 29%;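 also: 0% = wells stimulated with agonist and 100% = vehicle wells without agonist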
Target sequence (O95977 whole entry, looked up): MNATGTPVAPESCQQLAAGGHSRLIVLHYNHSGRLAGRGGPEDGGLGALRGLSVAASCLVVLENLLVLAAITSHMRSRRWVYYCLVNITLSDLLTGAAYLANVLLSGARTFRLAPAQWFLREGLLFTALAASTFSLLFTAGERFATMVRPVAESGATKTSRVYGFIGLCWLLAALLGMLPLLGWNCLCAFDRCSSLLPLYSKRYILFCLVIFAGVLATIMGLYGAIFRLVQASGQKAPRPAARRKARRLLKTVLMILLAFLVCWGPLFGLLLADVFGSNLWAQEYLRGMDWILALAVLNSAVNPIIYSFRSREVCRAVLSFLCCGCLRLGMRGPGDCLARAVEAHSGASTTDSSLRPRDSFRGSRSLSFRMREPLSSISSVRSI
NPY-Y1 PAM-ag – potentiators or agonists of human neuropeptide Y receptor Y1. P25929. NPY-Y1 expressing cells, potentiator/agonist activation. activation, % at 3.6 µM. 220,000 compounds, 0.37% hits. AID 1304; in the data active = activation above about 33%, passing the limit was not always enough;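 also: cells stimulated with NPY at EC10 then isoproterenol at EC100; 0% = low agonist plus stimulus and 100% = saturating agonist plus stimulus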
S1P4 agonist – activates the human S1P4 receptor. S1P4-expressing cell line, agonist reporter assay. activation, % at 4.98 µM. 220,000 compounds, 0.35% hits. AID 1509; in the data active = activation above about 11%;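 also: 0% = DMSO vehicle and 100% = reference agonist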
NPY-Y2 PAM-ag – potentiators or agonists of human neuropeptide Y receptor Y2. P49146. cells expressing NPY-Y2, potentiator/agonist read-out. activation, % at 3.6 µM. 220,000 compounds, 0.45% hits. AID 1359; in the data active = activation above about 27%;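 also: cells stimulated with NPY near EC25 plus isoproterenol at EC100; 0% = vehicle plus submaximal agonist and 100% = vehicle plus saturating agonist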
NPY-Y2 antag – blocks the human neuropeptide Y Y2 receptor | P49146 | NPY-Y2 expressing cells, antagonist mode | inhibition, % at 2.7 µM | 140,000 compounds, 0.99% hits | AID 793; in the data active = inhibition above about 17%;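 also: 0% = vehicle with agonist challenge and 100% = reference antagonist with challenge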
NPY Y1 blocker – NPY-Y1 (human) receptor antagonism; P25929; HEK293-CNG Y1 cells, membrane potential fluorescence; NPY at EC95, then isoproterenol; inhibition, % at 3.6 µM; 200,000 compounds, 1% hits;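 active = inhibition above the campaign mean inhibition of all tested compounds plus 3 SD, cut at about 20% in these data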;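 also: 0% = DMSO wells given NPY plus isoproterenol and 100% = isoproterenol alone without NPY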
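Material: Y1- and CNG-channel-expressing HEK293 cells / Probe or stimulus: NPY 25 nM then isoproterenol 1 µM plus Ro 20-1724 25 µM / Doses: 3.6 µM single dose, DMSO 0.4% / Schedule: compound incubation 1 h at room temperature, readout 45 min post-stimulation / Signal: membrane potential fluorescence / Benchmarks: isoproterenol-only wells as full block versus NPY-plus-isoproterenol wells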
* marks the source's active call; other numbers are inactive results; · = no result given.

SMILES	S1P4 antagonist	NPY-Y1 PAM-ag	S1P4 agonist	NPY-Y2 PAM-ag	NPY-Y2 antag	NPY Y1 blocker
COc1ccc(CN2CCC(CO)(Cc3ccccc3)CC2)cc1Cn1cccn1	-8.4	-16.6	0.5	-24.8	·	21.4*
CCCC(=Nc1ccccc1OC)C1=C(O)CC(c2ccccc2)CC1=O (configuration not stated)	3.1	6.2	0.5	-6.2	2.6	0.8
CC(C)Nc1ccc(Nc2ccnc3cc4ccccc4cc23)cc1	-90.2	80.8*	-0.5	75.1*	·	·
CCCC(c1nnnn1Cc1ccc(F)cc1)N1CCN(C2CCCCC2)CC1 (configuration not stated)	-4.0	-17.1	0.7	-6.3	31.4*	22.9*
O=C(Nc1ccccc1N1CCN(c2ccc(F)cc2)CC1)c1ccccc1	-5.9	-6.4	-0.8	-7.3	29.2*	49.0*
CC(NS(=O)(=O)c1cccc(Cl)c1)C(=O)Nc1ccc(-c2nc3ccccc3s2)cc1 (configuration not stated)	11.1	54.6*	-4.5	19.9	-3.3	-10.0
Cc1c(Cc2c(Cl)cccc2Cl)c(=O)ccn1C(C)c1ccccc1 (configuration not stated)	0.2	-4.8	2.7	2.4	21.9*	20.1
COc1ccc(/C=N/Nc2nc(N3CCCC3)nc(N3CCCC3)n2)cc1	-25.6	-5.3	0.0	-3.7	-2.5	7.6
C=CCNC(=O)c1ccccc1NC(=O)C1COc2ccccc2O1 (configuration not stated)	-7.6	-6.5	0.5	-18.9	·	7.3
COc1ccccc1CC(=O)Nc1ccc(-c2noc(COc3cccc(C)c3C)n2)cc1	-6.1	9.9	-2.0	-23.0	22.5*	33.3*
Cc1ccccc1Nc1nc(-c2cccnc2)nc2ccccc12	0.3	1.2	-2.3	-3.5	·	-5.7
NC(=O)c1ncc(C(F)(F)F)cc1Cl	-0.6	-18.0	1.0	0.6	·	6.1
COc1cc(S(=O)(=O)N(C)C2CCCCC2)c(C)cc1C	-18.4	-12.5	-0.6	-3.4	·	6.2
Cc1ccc(N(C(C)C(=O)N2CCCCC2)S(C)(=O)=O)cc1C (configuration not stated)	3.9	-15.0	1.0	-7.7	3.2	0.9
COCCNC(=O)CSc1nc(N)c(NC(=O)c2ccccc2F)c(=O)[nH]1	-16.8	-24.0	0.3	-2.3	1.2	-1.8
Cc1c(CCOC(=O)C23CC4CC(CC(C4)C2)C3)sc[n+]1CC#N	7.5	3.4	-0.2	8.9	·	-2.0
O=C(CC(=O)NC1CCCCC1)N/N=C/c1ccc(Cl)cc1	1.1	2.4	0.1	-9.1	3.9	-5.3
N#Cc1c(N)nc2c3c(sc(=N)c2c1N)NC(=O)CC3c1c(F)cccc1Cl (configuration not stated)	-14.3	12.7	1.2	-3.2	0.3	-1.4
Cc1ccc(Cn2c(-c3nonc3N)nc3ccccc32)cc1	-39.7	-41.2	1.5	-8.1	20.8*	23.4*
CCn1c2ccccc2c2cc(CN3CCN(S(=O)(=O)Cc4ccccc4)CC3)ccc21	-21.9	-28.8	0.7	-4.6	6.9	16.7
Cc1cc(C)n(-c2ccc(C(=O)Nc3nnc(C)s3)cc2)n1	-2.4	-5.1	-0.4	-19.4	-1.4	-1.1
CN(NC(=O)c1ccccc1Cl)c1ncc(C(F)(F)F)cc1Cl	-4.2	15.0	-0.4	2.0	·	·
CCOC(=O)Cc1csc(NC(=O)CSc2nc(-c3ccccc3)c(C#N)c(=O)[nH]2)n1	-12.6	-15.1	0.5	-10.1	·	20.7*
CCOC(=O)CSc1ccc(C(=O)Nc2ccc(OC)cc2)cn1	0.9	74.6*	-2.7	37.3*	·	-4.4
Cc1ccc(C(C)C)c(OCC(O)CN2CCN(CCO)CC2)c1 (configuration not stated)	-12.1	101.5*	0.2	80.5*	3.6	-10.9
SMILES	S1P4 antagonist	NPY-Y1 PAM-ag	S1P4 agonist	NPY-Y2 PAM-ag	NPY-Y2 antag	NPY Y1 blocker
CCC(C)(C)n1nnnc1CN(Cc1ccco1)Cc1cc2cc3c(cc2[nH]c1=O)OCO3	14.3	-26.7	1.0	0.7	3.8	3.8
N#CC1=C(Nc2ccccc2)SC=C(c2ccccc2)N=C1N1CCOCC1	6.8	-3.1	-0.5	-0.5	1.4	1.2
Cc1sc2nc(SCC(=O)C(C)(C)C)n(Cc3ccco3)c(=O)c2c1C	0.5	-20.2	-1.2	-8.4	18.3*	28.9*
CCCCCCOc1ccc(/C(N)=N/O)cc1	1.1	83.7*	1.6	99.3*	3.3	-10.7
CSc1nnc2c3ccccc3n(CCc3ccccc3)c2n1	-6.8	-20.4	-1.1	-11.5	27.7*	28.9*
CC(CCc1ccccc1)NC(=O)COC(=O)c1ccc(S(C)(=O)=O)c([N+](=O)[O-])c1 (configuration not stated)	15.5	66.4*	0.3	52.2*	·	-5.9
CCn1c(/C=C/N(C)c2ccccc2)[n+](CC)c2ccc(Cl)cc21	-0.1	-24.9	-0.3	-2.8	30.6*	26.3*
CCOC(=O)c1cc(-c2ccc(Cl)cc2)nc2c1c(C)nn2CCC#N	2.5	-73.9	-1.2	-30.6	33.0*	24.6*
N#Cc1c(N)nc2c3c(sc(=N)c2c1N)NC(=O)CC3c1ccccc1 (configuration not stated)	4.5	-30.0	-0.3	-18.9	19.0*	22.6*
CSc1nnc(NC(=O)c2ccc(S(=O)(=O)N(C)C)cc2)s1	2.1	-5.8	1.7	-5.3	·	-4.3
Cc1ccc(OCC(=O)Nc2ccc([N+](=O)[O-])cn2)cc1C	-24.9	-32.6	3.3	-8.2	9.1	24.5*
O=C(COc1ccccc1)Nc1ccccc1N1CCN(c2ccc(F)cc2)CC1	-6.5	3.2	2.4	15.2	4.4	3.0
Cc1ccc(CS(=O)(=O)c2ccc(C(=O)N3CCN(c4ccccn4)CC3)cc2[N+](=O)[O-])cc1	0.5	-8.7	4.2	8.3	·	20.2*
Cc1c(C#N)c(N)nc2c3c(sc12)NC(=O)CC3c1ccc(Cl)cc1 (configuration not stated)	-0.2	-38.6	2.7	-0.5	42.4*	33.6*
CCOC(=O)c1c(NC(=O)CSc2nc3ccccc3s2)sc(C(C)=O)c1C	-17.6	-33.2	1.8	-32.3	22.3*	39.0*
CCCNC(=S)Nc1c(C)n(C)n(-c2ccccc2)c1=O	-17.6	-7.5	-1.1	-9.1	·	4.0
CCOC(=O)C1(CCOC)CCN(C(C)CCc2ccc(OC)cc2)CC1 (configuration not stated)	-12.3	-5.3	-0.9	-19.5	·	6.7
CC(=O)NC(NC(=S)Nc1ccc(S(N)(=O)=O)cc1)C(Cl)(Cl)Cl (configuration not stated)	-6.8	-2.0	2.0	-5.1	·	·
O=C(Nc1ccc(N2CCN(C(=O)c3ccco3)CC2)cc1)c1cccnc1Cl	-9.8	17.4	2.5	8.1	·	-3.0
COc1cccc(NC(=O)C(c2ccccc2)N2CCCC2)c1 (configuration not stated)	-4.1	-21.5	-1.0	1.2	·	10.2
Cc1cccc(CC(=O)c2c[nH]c3ccccc23)c1	-7.4	28.4	-0.5	4.7	·	·
CCOC(=O)c1cc(-c2ccc(OC)cc2F)nc2c1c(C)nn2CCC#N	7.6	14.2	-2.4	0.0	20.4*	26.0*
CCN(CC)CCn1c(=N)n(CCOc2ccccc2)c2ccccc21	-12.3	-13.3	1.4	-12.6	34.7*	29.9*
Cc1ccccc1N=C(NOCc1ccc(Cl)cc1Cl)c1nonc1N	-2.0	-36.2	0.6	-8.8	29.6*	33.1*
